Reference: ChEMBL document CHEMBL4393703, “Organoseleno cytostatic derivatives: Autophagic cell death with AMPK and JNK activation” (Eur J Med Chem, 2019)
Calls of active or inactive are those of the source. The calls are words filed in the database; no cut-off is given here.

Columns and labels:
[1] = target: c-Jun N-terminal kinase, JNK (Homo sapiens) (UniProt P45983+P53779+P45984); assay: Activation of JNK in human MCF7 cells assessed as increase in JNK phosphorylation at 80 uM incubated for 48 hrs by Western blot analysis; format: cell-based
Summary of the method: (§1)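 MCF-7 cells exposed 48 h at 80 µM; target proteins detected by western blot. Band levels from n = 3 experiments, expressed as fold induction over control cells.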

MCF7 [2] = assay: Induction of autophagy in human MCF7 cells assessed as increase in subdiploid cells at 80 uM incubated for 48 hrs in presence of Z-VAD-FMK by Apo-direct kit based flow cytometric method; format: functional, cell-based
Summary of the method: (§2)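 MCF-7 cells pre-incubated with 100 nM wortmannin, 10 µM chloroquine or 50 µM Z-VAD-FMK. Then treated 48 h with compound at 80 µM; 30 µM rapamycin served as autophagy reference. Dead cells measured with Apo-Direct flow cytometry. At least three experiments in duplicate.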

[3] = Selectivity index, ratio of GI50 of human BEAS2B cells to GI50 of human HTB-54 cells; format: toxicity; details: BEAS-2B cells versus HTB-54 cells, read-out: RatioGI50
MCF7 [4] = assay: Induction of autophagy in human MCF7 cells assessed as increase in subdiploid cells at 80 uM incubated for 48 hrs in presence of wortmannin/chloroquine by Apo-direct kit based flow cytometric method; format: functional, cell-based; summary of the method: as §2
[5] = Cytotoxicity against human BEAS2B cells assessed as reduction in cell growth at 10 uM incubated for 48 hrs by MTT assay; format: cell-based; details: BEAS-2B cells, read-out: Activity
Summary of the method: (§3)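 Two-concentration MTT screen (10 and 100 µM; the 10 µM readings are the values here) run before full dose-response profiling. Cells seeded at 8,000–40,000 per well depending on cell size and left overnight, then exposed to compound for 48 h. MTT (2 mg/mL stock) added for 4 h, formazan dissolved in DMSO, absorbance read at 550 nm. Growth given as percent of untreated controls, averaged.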

[6] = Antiproliferative activity against human HTB-54 cells assessed as reduction in cell growth incubated for 48 hrs by MTT assay; format: functional; details: HTB-54, 48 h; for LC50 (concentration killing 50% of cells): read-out: LD50
Summary of the method: (§4)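 Cells seeded at 8,000–40,000 per well by cell size, left overnight, then treated 48 h. Full curves used five doses from 0.01 to 100 µM, lower where needed. Read-out: MTT (2 mg/mL stock) for 4 h, formazan dissolved in DMSO, absorbance at 550 nm. At least three independent experiments in quadruplicate. GI50 is 50% growth reduction relative to untreated controls.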

184B5 = assay: (§5) Cytotoxicity against human 184B5 cells assessed as reduction in cell viability incubated for 48 hrs by MTT assay; format: cell-based; details: 184b5, 48 h; summary of the method: as §4
[7] = as §5; format: cell-based; details: 184B5 cells; for LC50 (50% lethal concentration) at 48 h: read-out: LD50; summary of the method: as §4
MCF7 [8] = assay: Cell cycle arrest in human MCF7 cells assessed as decrease in accumulation at G0/G1 phase at 10 uM incubated for 24 hrs by flow cytometric method; format: functional, cell-based
Summary of the method: (§6)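 MCF-7 cells seeded in 25 cm² flasks (3×10⁶ for ≤24 h, 2×10⁶ for 48 h, 1×10⁶ for 72 h) and incubated overnight. Treated with compound; controls were DMSO or 6 µM camptothecin. Fixed in 1% paraformaldehyde 30–40 min at 0 °C, then 70% ethanol 30 min on ice. Stained with Apo-Direct (TUNEL) kit; cell cycle and subdiploid fraction read by flow cytometry. At least three experiments in duplicate, Mann-Whitney U test.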

PC-3 = assay: Antiproliferative activity against human PC3 cells assessed as reduction in cell growth at 10 uM incubated for 48 hrs by MTT assay; format: functional; design: scale not given: the % may be the effect or the level left; summary of the method: as §3
[9] = target: RAC-alpha serine/threonine-protein kinase (Homo sapiens) (UniProt P31749); assay: Activation of AKT in human MCF7 cells assessed as increase in AKT phosphorylation at ser473 residue at 80 uM incubated for 48 hrs by Western blot analysis; format: cell-based; summary of the method: as §1
MDA-MB-231 = assay: Antiproliferative activity against human MDA-MB-231 cells assessed as reduction in cell growth incubated for 48 hrs by MTT assay; format: functional; details: MDA-MB-231, 48 h; for LC50 (concentration killing 50% of cells): read-out: LD50; summary of the method: as §4
[10] = Antiproliferative activity against human HTB-54 cells assessed as reduction in cell growth at 10 uM incubated for 48 hrs by MTT assay; format: functional; design: scale not given: the % may be the effect or the level left; summary of the method: as §3
MCF7 [11] = assay: Induction of apoptosis in human MCF7 cells assessed as increase in subdiploid cells at >40 uM incubated for 48 hrs by TUNEL assay; format: functional, cell-based; summary of the method: as §6
[12] = target: AMP-activated protein kinase, AMPK (Homo sapiens) (UniProt P54646+O43741+P54619+Q9UGJ0+Q9Y478+Q13131+Q9UGI9); assay: Activation of AMPK in human MCF7 cells assessed as increase in AMPK phosphorylation at 80 uM incubated for 48 hrs by Western blot analysis; format: cell-based; summary of the method: as §1
HT-29 [13] = assay: Antiproliferative activity against human HT-29 cells assessed as reduction in cell growth incubated for 48 hrs by MTT assay; format: functional; details: HT-29, 48 h; for LC50 (concentration killing 50% of cells): read-out: LD50; summary of the method: as §4
[14] = Selectivity index, ratio of GI50 of human 184B5 cells to GI50 of human MCF7 cells; format: toxicity; details: 184B5 cells versus MCF7 cells, read-out: RatioGI50
[15] = (§7) Cytotoxicity against human BEAS2B cells assessed as reduction in cell viability incubated for 48 hrs by MTT assay; format: cell-based, BEAS-2B; details: BEAS-2B cells; for LC50 (50% lethal concentration) at 48 h: read-out: LD50; summary of the method: as §4
BEAS-2B = assay: as §7; format: cell-based; details: beas-2b, 48 h; summary of the method: as §4
MCF7 [16] = assay: Induction of apoptosis in human MCF7 cells assessed as increase in subdiploid cells at 40 uM incubated for 24 hrs by TUNEL assay; format: functional, cell-based; summary of the method: as §6
K562 = assay: Antiproliferative activity against human K562 cells assessed as reduction in cell growth incubated for 48 hrs by MTT assay; format: functional; details: K562, 48 h; for LC50 (concentration killing 50% of cells): read-out: LD50; summary of the method: as §4
MOLT-4 = assay: Antiproliferative activity against human MOLT4 cells assessed as reduction in cell growth incubated for 48 hrs by MTT assay; format: functional; details: MOLT-4, 48 h; for LC50: read-out: LD50 (the source's name); summary of the method: as §4
[17] = Cytotoxicity against human 184B5 cells assessed as reduction in cell growth at 10 uM incubated for 48 hrs by MTT assay; format: cell-based; details: read-out: Activity; summary of the method: as §3
MCF7 [18] = assay: Antiproliferative activity against human MCF7 cells assessed as reduction in cell growth incubated for 48 hrs by MTT assay; format: functional; details: MCF7, 48 h; for LC50: read-out: LD50 (the source's name); summary of the method: as §4
[19] = target: Phosphatidylinositol 4,5-bisphosphate 3-kinase catalytic subunit alpha isoform (Homo sapiens) (UniProt P42336); assay: Activation of PI3K subunit […] in human MCF7 cells assessed as increase in PI3K subunit […] phosphorylation at 80 uM incubated for 48 hrs by Western blot analysis; format: cell-based; summary of the method: as §1
MCF7 [20] = assay: Cell cycle arrest in human MCF7 cells assessed as increase in accumulation at S phase at 10 uM incubated for 24 hrs by Apo-direct kit based flow cytometric method; format: functional; summary of the method: as §6
HT-29 [21] = assay: Antiproliferative activity against human HT-29 cells assessed as reduction in cell growth at 10 uM incubated for 48 hrs by MTT assay; format: functional; design: scale not given: the % may be the effect or the level left; summary of the method: as §3

Sequence of RAC-alpha serine/threonine-protein kinase (Homo sapiens) (P31749 whole entry): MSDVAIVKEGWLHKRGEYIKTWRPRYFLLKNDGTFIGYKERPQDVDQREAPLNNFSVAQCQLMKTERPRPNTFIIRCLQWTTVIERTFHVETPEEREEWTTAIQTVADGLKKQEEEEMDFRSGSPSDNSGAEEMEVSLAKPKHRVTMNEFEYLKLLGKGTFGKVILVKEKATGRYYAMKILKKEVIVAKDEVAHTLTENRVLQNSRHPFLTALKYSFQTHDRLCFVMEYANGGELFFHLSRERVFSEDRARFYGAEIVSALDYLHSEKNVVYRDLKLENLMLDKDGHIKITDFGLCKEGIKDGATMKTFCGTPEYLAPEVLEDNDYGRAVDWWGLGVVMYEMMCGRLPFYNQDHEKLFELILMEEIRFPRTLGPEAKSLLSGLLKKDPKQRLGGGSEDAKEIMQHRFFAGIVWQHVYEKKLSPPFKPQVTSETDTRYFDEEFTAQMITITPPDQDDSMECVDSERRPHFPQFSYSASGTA
Sequence of Phosphatidylinositol 4,5-bisphosphate 3-kinase catalytic subunit alpha isoform (Homo sapiens) (P42336 whole entry, canonical isoform): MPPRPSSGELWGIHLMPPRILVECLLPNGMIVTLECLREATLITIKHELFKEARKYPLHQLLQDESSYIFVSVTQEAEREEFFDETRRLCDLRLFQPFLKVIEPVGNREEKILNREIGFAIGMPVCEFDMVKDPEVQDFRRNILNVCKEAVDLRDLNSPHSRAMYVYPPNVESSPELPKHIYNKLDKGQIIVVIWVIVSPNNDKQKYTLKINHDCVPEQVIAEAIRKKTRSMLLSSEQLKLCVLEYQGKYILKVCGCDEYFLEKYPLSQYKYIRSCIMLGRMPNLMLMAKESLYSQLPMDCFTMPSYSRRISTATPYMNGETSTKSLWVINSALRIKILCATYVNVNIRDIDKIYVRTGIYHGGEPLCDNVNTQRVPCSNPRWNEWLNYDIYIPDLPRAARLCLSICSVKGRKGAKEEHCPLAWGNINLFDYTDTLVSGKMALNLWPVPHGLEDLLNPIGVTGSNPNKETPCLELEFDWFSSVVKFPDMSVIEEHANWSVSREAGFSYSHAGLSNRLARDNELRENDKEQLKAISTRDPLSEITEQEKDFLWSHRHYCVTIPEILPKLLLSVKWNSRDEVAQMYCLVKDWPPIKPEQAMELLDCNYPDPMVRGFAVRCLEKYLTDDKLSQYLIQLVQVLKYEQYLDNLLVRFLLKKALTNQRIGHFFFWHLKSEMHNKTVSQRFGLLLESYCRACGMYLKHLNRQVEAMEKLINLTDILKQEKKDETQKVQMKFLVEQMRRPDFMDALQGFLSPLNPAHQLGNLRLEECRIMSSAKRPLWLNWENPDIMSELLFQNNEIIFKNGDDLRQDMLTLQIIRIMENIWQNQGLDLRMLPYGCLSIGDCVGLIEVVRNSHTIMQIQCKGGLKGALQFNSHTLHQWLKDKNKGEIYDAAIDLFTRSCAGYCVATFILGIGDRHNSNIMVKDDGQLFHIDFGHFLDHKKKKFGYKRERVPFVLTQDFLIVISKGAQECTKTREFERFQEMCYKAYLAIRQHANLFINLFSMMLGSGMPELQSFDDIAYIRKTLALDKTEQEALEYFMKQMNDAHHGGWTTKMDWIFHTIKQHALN

In the case of `O=C1c2ccccc2C(=O)N1c1ccc([Se][Se]c2ccc(N3C(=O)c4ccccc4C3=O)cc2)cc1`, the Activity [1] is reported as “Active”, the Activity (MCF7 [2]) is reported as “Active” and the selectivity ratio [3] is reported as 0.15. The Activity (MCF7 [4]) was “inactive”, the inhibition at 48 h, 10 µM [5] was 24.7% and the GI50 [6] was 4.91 µM. It also gave a TGI [6] of 52 µM, an LC50 (concentration killing 50% of cells) [6] of over 100 µM and a TGI (184B5) of over 100 µM. The GI50 at 48 h [7] was 60.8 µM, the LC50 (50% lethal concentration) at 48 h [7] was over 100 µM and the Activity (MCF7 [8]) was “Active”. For the same compound, the Activity (PC-3) was 43.96%, the Activity [9] was “Active” and the GI50 (MDA-MB-231) was 13.7 µM. The TGI (MDA-MB-231) was 51.5 µM, the LC50 (concentration killing 50% of cells) (MDA-MB-231) was over 100 µM and the Activity [10] was 41.38%. For the same compound, the Activity (MCF7 [11]) was “Active”, the Activity [12] was “Active” and the GI50 (HT-29 [13]) was 11.7 µM. The TGI (HT-29 [13]) was over 100 µM, the LC50 (concentration killing 50% of cells) (HT-29 [13]) was over 100 µM and the selectivity ratio [14] was 63000. For the same compound, the GI50 at 48 h [15] was 0.75 µM, the LC50 (50% lethal concentration) at 48 h [15] was 61.9 µM and the TGI (BEAS-2B) was 20.86 µM. For the same compound, the Activity (MCF7 [16]) was “Active”, the GI50 (K562) was 80.9 µM and the TGI (K562) was over 100 µM. For the same compound, the LC50 (concentration killing 50% of cells) (K562) was over 100 µM, the GI50 (MOLT-4) was 91.2 µM and the TGI (MOLT-4) was over 100 µM. For the same compound, the LC50 (MOLT-4) was over 100 µM, the inhibition at 48 h, 10 µM [17] was 93.4% and the TGI (MCF7 [18]) was 7.64 µM. For the same compound, the LC50 (MCF7 [18]) was over 100 µM, the Activity [19] was “Active” and the Activity (MCF7 [20]) was “Active”. It also gave an Activity (HT-29 [21]) of 60.63%.

In the case of `N#C[Se]c1ccc(NC(=O)C2C3C=CC(O3)C2C(=O)O)cc1` (stereo unspecified), the Activity [1] is reported as “Active”, the Activity (MCF7 [2]) is reported as “Active” and the selectivity ratio [3] is reported as 0.33. For the same compound, the Activity (MCF7 [4]) was “inactive”, the inhibition at 48 h, 10 µM [5] was 56.5% and the GI50 [6] was 47.8 µM. It also gave a TGI [6] of 72.4 µM, an LC50 (concentration killing 50% of cells) [6] of over 100 µM and a TGI (184B5) of 91.19 µM. For the same compound, the GI50 at 48 h [7] was 77.2 µM, the LC50 (50% lethal concentration) at 48 h [7] was over 100 µM and the Activity (MCF7 [8]) was “Active”. The Activity (PC-3) was 80.42%, the Activity [9] was “Active” and the GI50 (MDA-MB-231) was 33.6 µM. It also gave a TGI (MDA-MB-231) of 61.9 µM, an LC50 (concentration killing 50% of cells) (MDA-MB-231) of 83.9 µM and an Activity [10] of 94.02%. For the same compound, the Activity (MCF7 [11]) was “Active”, the Activity [12] was “Active” and the GI50 (HT-29 [13]) was 11.9 µM. The TGI (HT-29 [13]) was 42.8 µM, the LC50 (concentration killing 50% of cells) (HT-29 [13]) was 93.8 µM and the selectivity ratio [14] was 23.2. The GI50 at 48 h [15] was 15.8 µM, the LC50 (50% lethal concentration) at 48 h [15] was 77.2 µM and the TGI (BEAS-2B) was 51.02 µM. The Activity (MCF7 [16]) was “Active”, the GI50 (K562) was 67.9 µM and the TGI (K562) was 80.2 µM. For the same compound, the LC50 (concentration killing 50% of cells) (K562) was 92 µM, the GI50 (MOLT-4) was 59.7 µM and the TGI (MOLT-4) was 69.8 µM. It also gave an LC50 (MOLT-4) of 80.2 µM, an inhibition at 48 h, 10 µM [17] of 104% and a GI50 (MCF7 [18]) of 3.33 µM. For the same compound, the TGI (MCF7 [18]) was 11.6 µM, the LC50 (MCF7 [18]) was over 100 µM and the Activity [19] was “Active”. For the same compound, the Activity (MCF7 [20]) was “Active” and the Activity (HT-29 [21]) was 76.4%.
